Results from ChEMBL document CHEMBL4689842, “EUbOPEN Chemogenomics Library wave 1” (2021).

What was measured:
HEK-293T = test: Multiplex assay against HEK293T; assay type: toxicity, cell-based; settings: human;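 as to Population Tubulin-Different-Phenotype (%): share of the cells with healthy nuclei that show this phenotype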
How it was run: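 Four dyes were applied at seeding to live cells: Hoechst33342, BioTracker Green Microtubule Cytoskeleton Dye, MitoTracker Red and Annexin V Alexa Fluor 680. Imaging after compound addition used a CQ1 microscope at 37°C and 5% CO2. CellPathfinder machine-learning gating then sorted cells into Hoechst high-intensity objects or normal cells, normal cells into healthy, pyknosed or fragmented nuclei, and pyknosed cells into mitotic or apoptotic, with tubulin, mitochondrial-mass and membrane-permeability phenotypes given as per cents of healthy-nucleus cells.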

Fibroblast = test: Incucyte cell viability with human fibroblast; assay type: toxicity, cell-based; settings: 10 µM, compound concentration 10 uM; also: filed as whole numbers so only -1 and 0 and 1 occur
[1] = 12 h, 1 µM, compound concentration 1 uM, replicate 1
[2] = 12 h, 1 µM, compound concentration 1 uM, replicate 2
[3] = 12 h, 10 µM, compound concentration 10 uM, replicate 1
[4] = 12 h, 10 µM, compound concentration 10 uM, replicate 2
[5] = 24 h, 1 µM, compound concentration 1 uM, replicate 1
[6] = 24 h, 1 µM, compound concentration 1 uM, replicate 2
[7] = 24 h, 10 µM, compound concentration 10 uM, replicate 1
[8] = 24 h, 10 µM, compound concentration 10 uM, replicate 2

N#Cc1cnc(Nc2cc(NC[C@H]3CNCCO3)c(C(F)(F)F)cn2)cn1 [SRA-737]
Population Apoptotic (%) (HEK-293T; [1]): 16% | Population Fragmented Nuclei (%) (HEK-293T; [1]): 13% | Population Healthy Nuclei (%) (HEK-293T; [1]): 66% | Population Hoechst High Intensity Objects (%) (HEK-293T; [1]): 13% | Population Membrane Permeable-Phenotype (%) (HEK-293T; [1]): 3% | Population Mitochondria Different-Phenotype (%) (HEK-293T; [1]): 3% | Population Mitotic Cells (%) (HEK-293T; [1]): 83% | Population Normal (%) (HEK-293T; [1]): 86% | Population Pyknosed Nuclei (%) (HEK-293T; [1]): 19% | Population Tubulin-Different-Phenotype (%) (HEK-293T; [1]): 3% | Total Cell Count (HEK-293T; [1]): 617 | Population Apoptotic (%) (HEK-293T; [2]): 12% | Population Fragmented Nuclei (%) (HEK-293T; [2]): 11% | Population Healthy Nuclei (%) (HEK-293T; [2]): 84% | Population Hoechst High Intensity Objects (%) (HEK-293T; [2]): 2% | Population Membrane Permeable-Phenotype (%) (HEK-293T; [2]): 2% | Population Mitochondria Different-Phenotype (%) (HEK-293T; [2]): 7% | Population Mitotic Cells (%) (HEK-293T; [2]): 87% | Population Normal (%) (HEK-293T; [2]): 97% | Population Pyknosed Nuclei (%) (HEK-293T; [2]): 3% | Population Tubulin-Different-Phenotype (%) (HEK-293T; [2]): 5% | Total Cell Count (HEK-293T; [2]): 2034 | Population Apoptotic (%) (HEK-293T; [3]): 20% | Population Fragmented Nuclei (%) (HEK-293T; [3]): 10% | Population Healthy Nuclei (%) (HEK-293T; [3]): 69% | Population Hoechst High Intensity Objects (%) (HEK-293T; [3]): 14% | Population Mitochondria Different-Phenotype (%) (HEK-293T; [3]): 6% | Population Mitotic Cells (%) (HEK-293T; [3]): 79% | Population Normal (%) (HEK-293T; [3]): 85% | Population Pyknosed Nuclei (%) (HEK-293T; [3]): 20% | Population Tubulin-Different-Phenotype (%) (HEK-293T; [3]): 5% | Total Cell Count (HEK-293T; [3]): 721 | Population Apoptotic (%) (HEK-293T; [4]): 13% | Population Fragmented Nuclei (%) (HEK-293T; [4]): 6% | Population Healthy Nuclei (%) (HEK-293T; [4]): 85% | Population Hoechst High Intensity Objects (%) (HEK-293T; [4]): 3% | Population Membrane Permeable-Phenotype (%) (HEK-293T; [4]): 2% | Population Mitochondria Different-Phenotype (%) (HEK-293T; [4]): 16% | Population Mitotic Cells (%) (HEK-293T; [4]): 86% | Population Normal (%) (HEK-293T; [4]): 96% | Population Pyknosed Nuclei (%) (HEK-293T; [4]): 8% | Population Tubulin-Different-Phenotype (%) (HEK-293T; [4]): 16% | Total Cell Count (HEK-293T; [4]): 1376 | Population Apoptotic (%) (HEK-293T; [5]): 9% | Population Fragmented Nuclei (%) (HEK-293T; [5]): 10% | Population Healthy Nuclei (%) (HEK-293T; [5]): 77% | Population Hoechst High Intensity Objects (%) (HEK-293T; [5]): 7% | Population Membrane Permeable-Phenotype (%) (HEK-293T; [5]): 5% | Population Mitochondria Different-Phenotype (%) (HEK-293T; [5]): 2% | Population Mitotic Cells (%) (HEK-293T; [5]): 90% | Population Normal (%) (HEK-293T; [5]): 92% | Population Pyknosed Nuclei (%) (HEK-293T; [5]): 11% | Population Tubulin-Different-Phenotype (%) (HEK-293T; [5]): 4% | Total Cell Count (HEK-293T; [5]): 740 | Population Apoptotic (%) (HEK-293T; [6]): 5% | Population Fragmented Nuclei (%) (HEK-293T; [6]): 34% | Population Healthy Nuclei (%) (HEK-293T; [6]): 63% | Population Hoechst High Intensity Objects (%) (HEK-293T; [6]): 4% | Population Membrane Permeable-Phenotype (%) (HEK-293T; [6]): 8% | Population Mitochondria Different-Phenotype (%) (HEK-293T; [6]): 1% | Population Mitotic Cells (%) (HEK-293T; [6]): 94% | Population Normal (%) (HEK-293T; [6]): 95% | Population Pyknosed Nuclei (%) (HEK-293T; [6]): 2% | Population Tubulin-Different-Phenotype (%) (HEK-293T; [6]): 10% | Total Cell Count (HEK-293T; [6]): 3420 | Population Apoptotic (%) (HEK-293T; [7]): 25% | Population Fragmented Nuclei (%) (HEK-293T; [7]): 10% | Population Healthy Nuclei (%) (HEK-293T; [7]): 70% | Population Hoechst High Intensity Objects (%) (HEK-293T; [7]): 10% | Population Membrane Permeable-Phenotype (%) (HEK-293T; [7]): 4% | Population Mitochondria Different-Phenotype (%) (HEK-293T; [7]): 6% | Population Mitotic Cells (%) (HEK-293T; [7]): 75% | Population Normal (%) (HEK-293T; [7]): 89% | Population Pyknosed Nuclei (%) (HEK-293T; [7]): 18% | Population Tubulin-Different-Phenotype (%) (HEK-293T; [7]): 15% | Total Cell Count (HEK-293T; [7]): 729 | Population Apoptotic (%) (HEK-293T; [8]): 21% | Population Fragmented Nuclei (%) (HEK-293T; [8]): 12% | Population Healthy Nuclei (%) (HEK-293T; [8]): 64% | Population Hoechst High Intensity Objects (%) (HEK-293T; [8]): 8% | Population Membrane Permeable-Phenotype (%) (HEK-293T; [8]): 7% | Population Mitochondria Different-Phenotype (%) (HEK-293T; [8]): 17% | Population Mitotic Cells (%) (HEK-293T; [8]): 78% | Population Normal (%) (HEK-293T; [8]): 91% | Population Pyknosed Nuclei (%) (HEK-293T; [8]): 22% | Population Tubulin-Different-Phenotype (%) (HEK-293T; [8]): 44% | Total Cell Count (HEK-293T; [8]): 1254 | Growth Rate (Fibroblast; 0 h, replicate number 1, timepoint 0 hours): 0 | Growth Rate (Fibroblast; 6 h, replicate number 1, timepoint 6 hours): 1 | Growth Rate (Fibroblast; 12 h, replicate number 1, timepoint 12 hours): 1 | Growth Rate (Fibroblast; 18 h, replicate number 1, timepoint 18 hours): 1 | Growth Rate (Fibroblast; 24 h, replicate number 1, timepoint 24 hours): 0 | Growth Rate (Fibroblast; 24 h, replicate number 2, timepoint 24 hours): 1
